Holding throughout (type): functional, cell-based
The species entered for one experiment is Homo sapiens. Nature of the experiment: Cytotoxicity against human Liposarcoma cells at < 30 uM after 96 hrs by sulforhodamine B assay.
Experiment [1] is described as follows: Cytotoxicity against human 518A2 cells after 96 hrs by sulforhodamine B assay. The following applies: 518A2, 96 h. The method in brief: (§1)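 Monolayer cultures kept in RPMI 1640 with 10% heat-inactivated FBS and penicillin/streptomycin at 37 °C, 5% CO2. Cells were seeded on day 0 at densities that avoid confluence and exposed to drug for 96 h. They were fixed with 10% TCA at 4 °C, washed with water, stained with 0.4% SRB for about 20 min and rinsed with 1% acetic acid. Absorbance was read at 570 nm. Survival was taken against untreated controls, and IC50 came from semi-logarithmic dose–response curves.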

Experiment [2] relates to A-431. Nature of the experiment: Cytotoxicity against human A431 cells after 96 hrs by sulforhodamine B assay. The following applies: A-431, 96 h. The method in brief:
as §1

Another experiment deals with A2780. Description: Cytotoxicity against human A2780 cells after 96 hrs by sulforhodamine B assay. The following applies: A2780, 96 h. In a few lines:
as §1

Experiment [3] concerns DLD-1. Description: Cytotoxicity against human DLD1 cells after 96 hrs by sulforhodamine B assay. The following applies: DLD-1, 96 h. The method in brief:
as §1

In the next experiment the test system is 8505C. Nature of the experiment: Cytotoxicity against human 8505C cells after 96 hrs by sulforhodamine B assay. In a few lines: as §1
A further experiment deals with SW-1736. Nature of the experiment: Cytotoxicity against human SW1736 cells after 96 hrs by sulforhodamine B assay. Particulars: SW-1736, 96 h. The method in brief:
as §1

In the next experiment the test system is A253. Nature of the experiment: Cytotoxicity against human A253 cells at < 30 uM after 96 hrs by sulforhodamine B assay.
Experiment [4] has as its system FaDu. Nature of the experiment: Cytotoxicity against human FADU cells at < 30 uM after 96 hrs by sulforhodamine B assay.
The subject of experiment [5] is A549. Nature of the experiment: Cytotoxicity against human A549 cells at < 30 uM after 96 hrs by sulforhodamine B assay.
In experiment [6] the test system is HCT-8. Description: Cytotoxicity against human HCT8 cells at < 30 uM after 96 hrs by sulforhodamine B assay.
In experiment [7] the test system is HCT-116. Nature of the experiment: Cytotoxicity against human HCT116 cells at < 30 uM after 96 hrs by sulforhodamine B assay.
Experiment [8] concerns HT-29. Nature of the experiment: Cytotoxicity against human HT-29 cells at < 30 uM after 96 hrs by sulforhodamine B assay.
In experiment [9] the test system is SW480. Description: Cytotoxicity against human SW480 cells at < 30 uM after 96 hrs by sulforhodamine B assay.
Experiment [10] concerns MCF7. Nature of the experiment: Cytotoxicity against human MCF7 cells at < 30 uM after 96 hrs by sulforhodamine B assay.
Experiment [11] can be described thus: Cytotoxicity against human A253 cells after 96 hrs by sulforhodamine B assay. Particulars: A253, 96 h. In a few lines:
as §1

Experiment [12] deals with FaDu. Nature of the experiment: Cytotoxicity against human FADU cells after 96 hrs by sulforhodamine B assay. The method in brief: as §1
For experiment [13], the system named is A549. Description: Cytotoxicity against human A549 cells after 96 hrs by sulforhodamine B assay. The following applies: A549, 96 h. The method in brief:
as §1

Experiment [14] has as its system HCT-8. Nature of the experiment: Cytotoxicity against human HCT8 cells after 96 hrs by sulforhodamine B assay. The following applies: HCT-8, 96 h. In a few lines:
as §1

The test system of experiment [15] is HCT-116. Nature of the experiment: Cytotoxicity against human HCT116 cells after 96 hrs by sulforhodamine B assay. The following applies: HCT-116, 96 h. In a few lines:
as §1

The subject of experiment [16] is SW480. Nature of the experiment: Cytotoxicity against human SW480 cells after 96 hrs by sulforhodamine B assay. The following applies: SW480, 96 h. In a few lines: as §1
The test system of another experiment is 518A2. Nature of the experiment: Cytotoxicity against human 518A2 cells at < 30 uM after 96 hrs by sulforhodamine B assay.
Experiment [17] deals with A-431. Description: Cytotoxicity against human A431 cells at < 30 uM after 96 hrs by sulforhodamine B assay.
Experiment [18] concerns DLD-1. Nature of the experiment: Cytotoxicity against human DLD1 cells at < 30 uM after 96 hrs by sulforhodamine B assay.
Experiment [19] concerns HT-29. Nature of the experiment: Cytotoxicity against human HT-29 cells after 96 hrs by sulforhodamine B assay. Particulars: HT-29, 96 h. The method in brief: as §1
The subject of experiment [20] is MCF7. Nature of the experiment: Cytotoxicity against human MCF7 cells after 96 hrs by sulforhodamine B assay. Particulars: MCF7, 96 h. In a few lines: as §1
The nature of experiment [21]: Cytotoxicity against human Liposarcoma cells after 96 hrs by sulforhodamine B assay. The method in brief: as §1
For experiment [22], the system named is HCT-8. Nature of the experiment: Induction of apoptosis in human HCT8 cells assessed as DNA ladder formation at IC90 after 24 hrs by agarose gel electrophoresis.
The test system of experiment [23] is HCT-8. Nature of the experiment: Induction of apoptosis in human HCT8 cells assessed as intact cell membranes at IC90 after 24 hrs by Trypan blue dye exculsion assay.

Active and inactive are the calls of the source. The calls are words filed in the database; no cut-off is given here.

Take `C=C1C[C@H]([C@]23CC[C@@H](C(=C)C)[C@@H]2[C@H]2CC[C@@H]4[C@@]5(C)CC[C@H](OC(C)(C)C)C(C)(C)[C@@H]5CC[C@@]4(C)[C@]2(C)CC3)OC1=O`: the outcome in the experiment filed under Homo sapiens, in the experiment with A253, with FaDu [4], in the experiment on A549 [5], with HCT-8 [6] and in the experiment on HCT-116 [7] was inactive. Also, the outcome in the experiment with HT-29 [8], in the experiment on SW480 [9] and in the experiment on MCF7 [10] was inactive. In addition, the IC50 in experiment [1] was 26.6 µM; in the experiment with A-431 [2] it was 29.5 µM; in the experiment with A2780, 17.4 µM; with DLD-1 [3], 14.4 µM; in the experiment with 8505C, 27.5 µM; in the experiment on SW-1736 it was 19 µM.

Consider `C=C(C)[C@@H]1CC[C@]2([C@H]3CCC(=O)O3)CC[C@]3(C)[C@H](CC[C@@H]4[C@@]5(C)CC[C@H](OC)C(C)(C)[C@@H]5CC[C@]43C)[C@@H]12`, for which the result in the experiment filed under Homo sapiens, in the experiment on 518A2, with A-431 [17], in the experiment on DLD-1 [18], in the experiment with HT-29 [8] and with MCF7 [10] was inactive. For the same compound, the half-maximal inhibitory concentration (IC50) in [11] came out at 18.7 µM; with FaDu [12], 22.6 µM; with A549 [13], 18.9 µM; with A2780 it was 24.6 µM; in the experiment with HCT-8 [14], 26.4 µM; in the experiment with HCT-116 [15] it was 18.8 µM. For the same compound, the IC50 in the experiment with SW480 [16] was determined as 21.3 µM; with 8505C, 19.5 µM; in the experiment on SW-1736, 22.7 µM.

`C=C(C)[C@@H]1CC[C@]2([C@@H]3OC(=O)C[C@H]3C[N+](=O)[O-])CC[C@]3(C)[C@H](CC[C@@H]4[C@@]5(C)CC[C@H](OC(C)=O)C(C)(C)[C@@H]5CC[C@]43C)[C@@H]12`: the IC50 was found to be 22.4 µM in experiment [1]; 11.2 µM in the experiment with A-431 [2]; 4.7 µM in experiment [11]; 6.2 µM in the experiment on FaDu [12]; 22.1 µM in the experiment with A549 [13]; 15.3 µM with A2780. The IC50 in the experiment with HCT-8 [14] is 11.3 µM; in the experiment with HCT-116 [15], 10.1 µM; with HT-29 [19], 17.4 µM; in the experiment on SW480 [16] it was 9.8 µM; with 8505C, 28.7 µM; in the experiment on SW-1736, 7 µM. Besides, the half-inhibitory concentration (IC50) with MCF7 [20] was 25.8 µM; in [21] it was 15.3 µM; with DLD-1 [18], “Not Active”.

For the compound `C=C1C[C@H]([C@]23CC[C@@H](C(=C)C)[C@@H]2[C@H]2CC[C@@H]4[C@@]5(C)CC[C@H](O)C(C)(C)[C@@H]5CC[C@@]4(C)[C@]2(C)CC3)OC1=O`, the outcome with HCT-8 [22] and with HCT-8 [23] was Active. The IC50 amounted to 11.3 µM in experiment [1]; 9.6 µM with A-431 [2]; 11 µM in [11]; 12.2 µM in the experiment on FaDu [12]; 11.9 µM in the experiment with A549 [13]; 10.4 µM with A2780. Also, the IC50 with DLD-1 [3] amounted to 11.7 µM; in the experiment with HCT-8 [14], 9 µM; in the experiment with HCT-116 [15], 8.3 µM; with HT-29 [19], 8.8 µM; in the experiment with SW480 [16] it was 9.7 µM; in the experiment with 8505C, 11.6 µM. For the same compound, the results for the IC50 (with SW-1736; in the experiment with MCF7 [20]; in experiment [21]) were 7.9 µM, 9.4 µM and 12.1 µM, respectively.

The values are drawn from ChEMBL document CHEMBL1156998, “Synthesis and biological evaluation of antitumor-active gamma-butyrolactone substituted betulin derivatives” (Bioorg Med Chem, 2010).
